Experimental data: ChEMBL document CHEMBL1777776, “Identification of 2-mercaptohexanoic acids as dual inhibitors of 5-lipoxygenase and microsomal prostaglandin E₂ synthase-1” (Bioorg Med Chem, 2011)
Active and inactive are the calls of the source. The calls are words filed in the database; no cut-off is given here.

Experiments:
[1] = biological target: T1, Polyunsaturated fatty acid 5-lipoxygenase (Homo sapiens, UniProt P09917); test: Inhibition of 5-lipoxygenase in A23187-stimulated human PMNL assessed as enzyme product formation preincubated 15 mins by RP-HPLC analysis in presence of exogenous arachidonic acid
T1 sequence (P09917 whole entry): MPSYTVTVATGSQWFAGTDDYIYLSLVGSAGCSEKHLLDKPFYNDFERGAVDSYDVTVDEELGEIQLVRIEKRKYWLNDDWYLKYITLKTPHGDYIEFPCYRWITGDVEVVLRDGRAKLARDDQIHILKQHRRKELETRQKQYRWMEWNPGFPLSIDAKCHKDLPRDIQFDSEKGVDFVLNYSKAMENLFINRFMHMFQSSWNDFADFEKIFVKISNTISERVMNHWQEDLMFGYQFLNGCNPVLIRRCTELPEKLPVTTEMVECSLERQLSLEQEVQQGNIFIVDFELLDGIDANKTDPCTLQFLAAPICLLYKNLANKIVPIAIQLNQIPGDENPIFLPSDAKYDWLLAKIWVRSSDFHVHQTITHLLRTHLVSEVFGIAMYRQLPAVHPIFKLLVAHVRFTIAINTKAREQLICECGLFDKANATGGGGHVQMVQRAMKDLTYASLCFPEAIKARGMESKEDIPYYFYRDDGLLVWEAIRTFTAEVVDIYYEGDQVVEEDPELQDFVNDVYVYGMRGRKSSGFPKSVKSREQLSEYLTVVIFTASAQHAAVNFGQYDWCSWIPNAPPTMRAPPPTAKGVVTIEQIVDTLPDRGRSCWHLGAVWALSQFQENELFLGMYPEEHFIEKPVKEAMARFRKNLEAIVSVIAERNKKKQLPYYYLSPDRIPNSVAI
How it was run: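 Freshly isolated human PMNL (5 × 10⁶/ml PGC buffer: PBS pH 7.4, 1 mg/ml glucose, 1 mM CaCl₂) preincubated with compound 15 min at 37 °C. Stimulated with 2.5 µM A23187 plus exogenous AA for 10 min at 37 °C. Stopped with methanol, PGB₁ added as internal standard, lipoxygenase products analysed by HPLC. Mean of n = 3–5.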

[2] = biological target: T2, Polyunsaturated fatty acid 5-lipoxygenase (Homo sapiens) (UniProt P09917); test: Inhibition of human recombinant 5-lipoxygenase expressed in Escherichia coli BL21 assessed as enzyme product formation measured after washout
T2 sequence (whole entry): T1 sequence (P09917 whole entry)
How it was run: (§1)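 Human 5-LO expressed in E. coli BL21 (pT3-5LO), affinity-purified and used at once. 0.5 µg enzyme in 1 ml PBS/EDTA with 1 mM ATP preincubated with compound 5–10 min at 4 °C, then warmed 30 s at 37 °C. Reaction started with 2 mM CaCl₂ and AA (routinely 20 µM), with or without 1 µM 13(S)-HpODE. Run 10 min at 37 °C, stopped with ice-cold methanol, products analysed by HPLC. Washout: 10-fold dilution (10 to 1 µM).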

[3] = biological target: T2, Polyunsaturated fatty acid 5-lipoxygenase (Homo sapiens); test: Inhibition of human recombinant 5-lipoxygenase expressed in Escherichia coli BL21 assessed as enzyme product formation measured up to 30 uM in presence of 13(S)-HpODE; how it was run: as §1
[4] = biological target: T3, Prostaglandin G/H synthase 2 (Homo sapiens) (UniProt P35354); test: Inhibition of human recombinant COX2 assessed as residual activity at 10 uM after 5 mins
T3 sequence (whole entry): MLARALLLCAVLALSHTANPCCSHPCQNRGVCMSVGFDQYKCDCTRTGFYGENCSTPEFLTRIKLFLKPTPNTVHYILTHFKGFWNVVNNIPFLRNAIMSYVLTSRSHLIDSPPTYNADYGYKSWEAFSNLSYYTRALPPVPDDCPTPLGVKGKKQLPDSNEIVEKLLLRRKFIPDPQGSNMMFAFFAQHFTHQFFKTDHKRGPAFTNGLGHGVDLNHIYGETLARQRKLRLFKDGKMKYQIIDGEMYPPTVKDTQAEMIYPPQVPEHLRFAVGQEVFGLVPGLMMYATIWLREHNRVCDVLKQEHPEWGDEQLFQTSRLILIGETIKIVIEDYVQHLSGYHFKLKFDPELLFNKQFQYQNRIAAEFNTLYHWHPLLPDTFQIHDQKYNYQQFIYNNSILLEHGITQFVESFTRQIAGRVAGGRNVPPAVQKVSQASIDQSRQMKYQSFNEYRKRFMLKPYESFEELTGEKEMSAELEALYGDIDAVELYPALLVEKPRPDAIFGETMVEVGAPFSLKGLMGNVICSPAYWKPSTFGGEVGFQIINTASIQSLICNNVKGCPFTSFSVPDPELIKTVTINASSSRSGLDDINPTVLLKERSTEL
How it was run: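 Ovine COX-1 (50 units) or human recombinant COX-2 (20 units) in 1 ml 100 mM Tris pH 8 with 5 mM glutathione, 5 µM haemoglobin and 100 µM EDTA. Preincubated with 10 µM compound 5 min at 4 °C, warmed 60 s at 37 °C. Started with AA (5 µM for COX-1, 2 µM for COX-2), run 5 min at 37 °C. 12-HHT extracted and analysed by HPLC. n = 3.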

[5] = biological target: T4, Cytosolic phospholipase A2 (Homo sapiens) (UniProt P47712); test: Inhibition of cPLA2 assessed as residual activity at 10 uM after 5 mins
T4 sequence (whole entry): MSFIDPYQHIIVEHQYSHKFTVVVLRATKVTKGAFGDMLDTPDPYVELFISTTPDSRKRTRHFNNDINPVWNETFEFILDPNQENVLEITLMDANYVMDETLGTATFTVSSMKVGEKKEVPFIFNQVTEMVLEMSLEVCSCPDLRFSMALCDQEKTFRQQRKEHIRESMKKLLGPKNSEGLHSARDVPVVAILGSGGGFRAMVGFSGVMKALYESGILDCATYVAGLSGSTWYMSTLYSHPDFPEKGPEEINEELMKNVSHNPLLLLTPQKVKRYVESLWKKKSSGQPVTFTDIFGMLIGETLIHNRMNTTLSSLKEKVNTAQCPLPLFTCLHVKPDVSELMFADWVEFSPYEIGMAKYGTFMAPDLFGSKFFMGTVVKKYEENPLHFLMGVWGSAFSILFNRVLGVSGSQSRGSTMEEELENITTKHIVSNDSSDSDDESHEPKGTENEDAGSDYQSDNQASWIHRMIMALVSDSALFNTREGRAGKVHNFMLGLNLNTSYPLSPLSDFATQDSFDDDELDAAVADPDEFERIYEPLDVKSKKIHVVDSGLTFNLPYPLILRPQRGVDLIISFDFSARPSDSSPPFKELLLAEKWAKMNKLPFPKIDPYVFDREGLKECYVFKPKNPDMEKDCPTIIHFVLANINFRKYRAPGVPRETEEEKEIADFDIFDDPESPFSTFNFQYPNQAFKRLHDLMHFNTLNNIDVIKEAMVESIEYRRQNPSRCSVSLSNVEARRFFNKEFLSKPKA

IC50 [1]: 0.9 µM
inhibition [2]: Active
inhibition [3]: Active
inhibition [4]: inactive
Activity [5]: 106%
SMILES: CCCCC(Sc1ccc(OCCCOc2ccc(-c3ccccc3)cc2)cc1)C(=O)O (stereo not given)
